Measurements: ChEMBL document CHEMBL2384941, “A small molecule inhibitor of fungal histone acetyltransferase Rtt109” (Bioorg Med Chem Lett, 2013)
Each block holds one compound with its values, some of them ahead of it. Calls of active or inactive are those of the source. No cut-off for these calls is given here.

Columns and labels:
[1] = tested on: Rtt109 (Saccharomyces cerevisiae); experiment: Inhibition of Vps75-stimulated recombinant Saccharomyces cerevisiae 6xHis-tagged histone acetyltransferase Rtt109 using H3n21 peptide and acetyl-coenzyme A as substrate assessed as release of CoA at 0.1 to 1 uM preincubated for 5 mins with H3n21 followed by acetyl-coenzyme A addition measured after …
[2] = tested on: Rtt109 (Saccharomyces cerevisiae); experiment: Inhibition of Vps75-stimulated recombinant Saccharomyces cerevisiae 6xHis-tagged histone acetyltransferase Rtt109 using H3n21 peptide and acetyl-coenzyme A as substrate assessed as release of CoA at 0.3 to 10 uM preincubated for 5 mins with H3n21 followed by acetyl-coenzyme A addition measured …
[3] = molecular target: Histone acetyltransferase p300 (Homo sapiens) (UniProt Q09472); experiment: (§1) Inhibition of N-terminal 6xHis-Flag epitope-tagged histone acetyltransferase p300 catalytic domain (1195 to 1810) (unknown origin) expressed in Escherichia coli BL21 using (H3-H4)2 peptide and acetyl-coenzyme A as substrate assessed as inhibition of lysine acetylation incubated for 5 mins prior to acetyl-coenzyme A addition measured after 30 mins by ELISA
Method in brief: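 p300 (15 µg/ml) with […] (H3-H4)2 tetramers. Pre-incubated 5 min with compound or DMSO, then started with 15 µM acetyl-CoA. Run 30 min at 30°C. Lysine acetylation detected by ELISA with a polyclonal anti-acetyllysine antibody.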

Candida albicans [4] = experiment: Inhibition of histone acetyltransferase Rtt109 in Candida albicans assessed as camptothecin-induced DNA damage
[5] = molecular target: Histone acetyltransferase p300 (Homo sapiens) (UniProt Q09472); experiment: as §1, with “using” for “using (H3-H4)2 peptide and”, “release” for “inhibition”, “coenzyme A” for “lysine acetylation”, “every 2 mins for 10” for “after 30”, “ThioGlo1 assay” for “ELISA”
Method in brief: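 p300 (15 µg/ml) or Gcn5 (3.1 µg/ml, 61 nM) with 15 µM H3n21 peptide. Pre-incubated 5 min at 30°C with compound (up to 100 µM) or DMSO. Started with 30 µM acetyl-CoA. Released CoA quantified every 2 min over the first 10 min. Rates from linear regression of product versus time.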

[6] = molecular target: T1, Lysine-specific demethylase 4A (Homo sapiens, UniProt O75164); experiment: Inhibition of JMJD2A tudor domain (unknown origin) using histone H4 peptide trimethylated on lysine 20 as substrate
T1 sequence (O75164 whole entry): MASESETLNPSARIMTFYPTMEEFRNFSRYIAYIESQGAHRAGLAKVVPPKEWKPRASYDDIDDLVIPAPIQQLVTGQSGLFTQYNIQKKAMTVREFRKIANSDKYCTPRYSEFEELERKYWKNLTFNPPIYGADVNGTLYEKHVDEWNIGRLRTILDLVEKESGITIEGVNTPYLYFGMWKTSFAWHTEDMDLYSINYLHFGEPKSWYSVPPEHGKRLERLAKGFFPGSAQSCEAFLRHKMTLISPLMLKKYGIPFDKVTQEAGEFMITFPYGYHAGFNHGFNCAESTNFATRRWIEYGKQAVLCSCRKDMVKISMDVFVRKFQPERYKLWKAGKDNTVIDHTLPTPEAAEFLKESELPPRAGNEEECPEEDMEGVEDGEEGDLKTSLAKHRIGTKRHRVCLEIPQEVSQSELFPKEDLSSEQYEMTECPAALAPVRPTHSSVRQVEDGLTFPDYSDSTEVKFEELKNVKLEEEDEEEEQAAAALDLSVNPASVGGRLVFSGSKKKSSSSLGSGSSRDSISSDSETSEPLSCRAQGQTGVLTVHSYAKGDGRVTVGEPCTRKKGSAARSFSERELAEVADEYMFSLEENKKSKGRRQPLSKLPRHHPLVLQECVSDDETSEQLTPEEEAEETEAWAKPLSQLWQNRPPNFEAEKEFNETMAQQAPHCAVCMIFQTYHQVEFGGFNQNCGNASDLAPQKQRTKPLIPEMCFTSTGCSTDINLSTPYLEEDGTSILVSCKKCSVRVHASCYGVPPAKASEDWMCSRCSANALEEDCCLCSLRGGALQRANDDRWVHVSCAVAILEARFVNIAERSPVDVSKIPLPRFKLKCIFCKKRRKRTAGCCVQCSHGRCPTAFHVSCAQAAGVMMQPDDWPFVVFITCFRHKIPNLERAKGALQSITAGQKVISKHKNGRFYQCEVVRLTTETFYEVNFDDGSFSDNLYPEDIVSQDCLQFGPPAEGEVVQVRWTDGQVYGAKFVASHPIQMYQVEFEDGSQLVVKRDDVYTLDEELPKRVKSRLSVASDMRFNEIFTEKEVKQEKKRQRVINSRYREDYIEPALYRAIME

[7] = molecular target: Histone acetyltransferase RTT109 (Saccharomyces cerevisiae) (UniProt Q07794); experiment: Irreversible inhibition of Vps75-stimulated recombinant Saccharomyces cerevisiae 6xHis-tagged histone acetyltransferase Rtt109 using H3n21 peptide as substrate assessed as release of coenzyme A at […] after 4 hrs by 10 fold dilution assay relative to control; parameters: scale not given: the % may be the effect or the level left
[8] = molecular target: T2, Histone acetyltransferase SAS2 (Saccharomyces cerevisiae (strain ATCC 204508 / S288c) (Baker's yeast)) (UniProt P40963); experiment: Inhibition of Vps75-stimulated recombinant Saccharomyces cerevisiae 6xHis-tagged histone acetyltransferase Rtt109 using H3n21 peptide and acetyl-coenzyme A as substrate assessed as release of coenzyme A at 56 1.3 nM incubated for 5 mins prior to acetyl-coenzyme A addition measured every 2 mins for 10 mins by ThioGlo1 assay relative to control
T2 sequence (whole entry): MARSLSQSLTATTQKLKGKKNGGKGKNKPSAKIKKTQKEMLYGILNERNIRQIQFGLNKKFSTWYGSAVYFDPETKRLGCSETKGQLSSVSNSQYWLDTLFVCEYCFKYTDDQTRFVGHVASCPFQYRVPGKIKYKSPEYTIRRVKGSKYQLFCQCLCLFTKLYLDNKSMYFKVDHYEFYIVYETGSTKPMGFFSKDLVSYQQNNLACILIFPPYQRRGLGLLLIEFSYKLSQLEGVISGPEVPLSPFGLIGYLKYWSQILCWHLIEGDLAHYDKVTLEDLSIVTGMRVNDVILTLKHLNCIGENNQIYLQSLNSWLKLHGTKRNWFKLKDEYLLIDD

Candida albicans [9] = experiment: Inhibition of histone acetyltransferase Rtt109 in Candida albicans assessed as inhibition of H3K56 acetylation
[10] = molecular target: Histone acetyltransferase RTT109 (Saccharomyces cerevisiae) (UniProt Q07794); experiment: Inhibition of Vps75-stimulated recombinant Saccharomyces cerevisiae 6xHis-tagged histone acetyltransferase Rtt109 using H3n21 peptide as substrate assessed as release of coenzyme A at […] by ThioGlo1 assay relative to control; parameters: scale not given: the % may be the effect or the level left

Sequence of Histone acetyltransferase p300 (Homo sapiens) (Q09472 whole entry, the tested form may be a part): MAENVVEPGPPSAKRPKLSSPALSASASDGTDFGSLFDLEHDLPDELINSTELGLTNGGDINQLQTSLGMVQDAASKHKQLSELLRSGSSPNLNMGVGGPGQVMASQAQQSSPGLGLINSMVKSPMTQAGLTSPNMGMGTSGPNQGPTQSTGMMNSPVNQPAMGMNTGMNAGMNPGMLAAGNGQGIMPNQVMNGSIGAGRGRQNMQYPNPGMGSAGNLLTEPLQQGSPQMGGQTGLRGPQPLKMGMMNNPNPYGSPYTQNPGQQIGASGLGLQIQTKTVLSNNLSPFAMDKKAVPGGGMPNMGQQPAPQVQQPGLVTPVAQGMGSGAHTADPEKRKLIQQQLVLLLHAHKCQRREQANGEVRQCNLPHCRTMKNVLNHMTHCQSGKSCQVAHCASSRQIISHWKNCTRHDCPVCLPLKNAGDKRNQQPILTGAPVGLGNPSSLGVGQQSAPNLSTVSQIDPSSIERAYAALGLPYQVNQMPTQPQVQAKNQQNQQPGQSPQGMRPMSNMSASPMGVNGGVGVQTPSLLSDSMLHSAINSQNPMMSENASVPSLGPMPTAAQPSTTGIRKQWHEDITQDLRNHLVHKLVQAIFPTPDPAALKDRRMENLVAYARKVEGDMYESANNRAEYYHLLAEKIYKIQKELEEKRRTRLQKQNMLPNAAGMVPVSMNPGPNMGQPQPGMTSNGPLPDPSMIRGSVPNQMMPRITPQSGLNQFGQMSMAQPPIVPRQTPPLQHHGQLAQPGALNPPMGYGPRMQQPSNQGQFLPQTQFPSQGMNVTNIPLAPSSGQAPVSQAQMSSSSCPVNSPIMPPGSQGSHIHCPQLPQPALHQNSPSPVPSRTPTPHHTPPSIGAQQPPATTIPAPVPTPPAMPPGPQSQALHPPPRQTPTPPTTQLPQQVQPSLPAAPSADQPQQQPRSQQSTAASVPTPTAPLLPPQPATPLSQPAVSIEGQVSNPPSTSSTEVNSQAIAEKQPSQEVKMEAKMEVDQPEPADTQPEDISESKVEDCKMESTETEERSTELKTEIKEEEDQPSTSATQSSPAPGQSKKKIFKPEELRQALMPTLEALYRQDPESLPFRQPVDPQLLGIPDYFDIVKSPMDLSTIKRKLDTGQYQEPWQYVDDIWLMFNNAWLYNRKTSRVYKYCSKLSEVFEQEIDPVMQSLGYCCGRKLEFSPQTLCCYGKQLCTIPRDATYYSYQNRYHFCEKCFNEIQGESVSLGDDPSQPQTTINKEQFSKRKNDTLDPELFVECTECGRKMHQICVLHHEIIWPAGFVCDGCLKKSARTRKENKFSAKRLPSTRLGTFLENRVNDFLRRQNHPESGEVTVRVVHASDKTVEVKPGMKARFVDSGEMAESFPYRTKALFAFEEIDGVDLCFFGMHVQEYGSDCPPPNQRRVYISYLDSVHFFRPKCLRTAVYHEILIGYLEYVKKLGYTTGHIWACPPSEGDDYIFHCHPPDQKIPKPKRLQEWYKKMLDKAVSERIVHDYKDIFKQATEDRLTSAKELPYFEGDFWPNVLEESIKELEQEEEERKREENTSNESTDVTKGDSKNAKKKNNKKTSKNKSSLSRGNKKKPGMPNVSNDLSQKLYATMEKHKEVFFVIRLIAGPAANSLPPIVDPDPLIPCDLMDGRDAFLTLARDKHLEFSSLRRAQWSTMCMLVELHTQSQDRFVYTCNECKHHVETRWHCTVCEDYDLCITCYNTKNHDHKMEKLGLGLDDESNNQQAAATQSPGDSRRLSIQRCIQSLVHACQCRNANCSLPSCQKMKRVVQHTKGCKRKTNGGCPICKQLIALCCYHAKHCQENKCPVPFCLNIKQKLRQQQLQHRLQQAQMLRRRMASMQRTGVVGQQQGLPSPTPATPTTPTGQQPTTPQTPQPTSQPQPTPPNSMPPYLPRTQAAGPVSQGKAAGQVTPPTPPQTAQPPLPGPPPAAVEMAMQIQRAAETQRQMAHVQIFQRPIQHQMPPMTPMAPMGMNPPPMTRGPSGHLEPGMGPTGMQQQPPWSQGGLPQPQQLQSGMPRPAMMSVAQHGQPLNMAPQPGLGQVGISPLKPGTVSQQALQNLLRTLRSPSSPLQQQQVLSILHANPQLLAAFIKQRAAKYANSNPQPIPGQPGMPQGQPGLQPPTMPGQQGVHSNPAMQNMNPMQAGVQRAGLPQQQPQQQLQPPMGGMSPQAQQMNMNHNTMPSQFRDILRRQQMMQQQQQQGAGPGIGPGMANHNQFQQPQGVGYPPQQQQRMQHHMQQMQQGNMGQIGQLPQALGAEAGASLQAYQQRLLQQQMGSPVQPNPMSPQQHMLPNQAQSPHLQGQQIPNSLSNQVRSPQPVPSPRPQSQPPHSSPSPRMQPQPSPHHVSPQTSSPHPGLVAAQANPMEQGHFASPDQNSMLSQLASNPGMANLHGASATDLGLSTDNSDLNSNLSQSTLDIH
Sequence of Histone acetyltransferase RTT109 (Saccharomyces cerevisiae) (Q07794 whole entry, looked up): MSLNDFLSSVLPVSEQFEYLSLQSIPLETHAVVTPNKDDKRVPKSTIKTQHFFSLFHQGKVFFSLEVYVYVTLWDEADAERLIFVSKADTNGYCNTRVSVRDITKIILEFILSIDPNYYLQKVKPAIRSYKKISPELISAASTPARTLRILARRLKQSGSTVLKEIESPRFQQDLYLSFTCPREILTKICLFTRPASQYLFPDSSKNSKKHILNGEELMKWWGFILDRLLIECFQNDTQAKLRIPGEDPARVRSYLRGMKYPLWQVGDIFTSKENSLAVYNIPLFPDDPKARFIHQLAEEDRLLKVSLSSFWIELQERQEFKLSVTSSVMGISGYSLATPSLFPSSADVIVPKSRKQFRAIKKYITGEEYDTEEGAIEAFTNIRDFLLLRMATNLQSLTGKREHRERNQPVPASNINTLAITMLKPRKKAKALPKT

inhibition [1]: Active
Structure (SMILES): CCC1(c2ccccc2)NC(=O)N(CC(=O)N(C)Cc2c(F)cccc2Cl)C1=O (stereo unspecified)

inhibition [2]: inactive
Structure (SMILES): CCCCC1(c2ccccc2)NC(=O)N(CC(=O)NCc2ccc(Cl)cc2Cl)C1=O (stereo unspecified)

inhibition [2]: inactive
Structure (SMILES): CN(Cc1c(F)cccc1Cl)C(=O)CN1C(=O)NC2(CCCCc3ccccc32)C1=O (stereo unspecified)

inhibition [3]: inactive
inhibition [5]: inactive
IC50 [6]: 25 µM
Activity [7]: 33%
inhibition [8]: 50%
inhibition (Candida albicans [9]): inactive
Activity [10]: 47%
Structure (SMILES): CCC[C@]1(c2ccccc2)NC(=O)N(CC(=O)N(C)Cc2c(F)cccc2Cl)C1=O
inhibition (Candida albicans [4]): inactive

inhibition [2]: inactive
Structure (SMILES): CCCC1(c2ccccc2)NC(=O)N(Cc2c(F)cccc2Cl)C1=O (stereo unspecified)

inhibition [2]: inactive
Structure (SMILES): CCC1(c2ccc(F)cc2)NC(=O)N(CC(=O)NCc2ccc(Cl)cc2Cl)C1=O (stereo unspecified)

inhibition [2]: inactive
Structure (SMILES): CC(C)CC1(c2ccccc2)NC(=O)N(CC(=O)NCc2ccc(Cl)cc2Cl)C1=O (stereo unspecified)

inhibition [2]: inactive
Structure (SMILES): CC(C)c1ccc(C2(C)NC(=O)N(CC(=O)N(C)Cc3c(F)cccc3Cl)C2=O)cc1 (stereo unspecified)

inhibition [2]: inactive
Structure (SMILES): CCCC1(c2ccccc2)NC(=O)N(Cc2ccc(F)cc2Cl)C1=O (stereo unspecified)
